This is a sample that favours compounds with a hit; in the whole collection about 4.4% have one here.
MsrA inh = inhibitors of bovine MsrA. inhibition, % at 15.5 µM. AID 651718. purified bovine MsrA, absorbance read-out. 360,000 compounds, 0.75% hits;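 further: 0% = vehicle wells with enzyme and 100% = reference inhibitor wells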
bovine MsrA act = activators of bovine methionine sulfoxide reductase A | purified bovine MsrA, absorbance read-out | activation, % at 10.6 µM | 360,000 compounds, 0.3% hits | AID 602163; in the data active means activation above about 7.5%;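 further: 0% = vehicle and 100% = reference activator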
AHR act = activates the human aryl hydrocarbon receptor; AHR-responsive luciferase reporter cells, luminescence; 320,000 compounds, 2.5% hits; activation, % at 5 µM; P35869; in the data active means activation above about 47%;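 further: 0% = vehicle wells and 100% = reference agonist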
Target sequence (P35869 whole entry, looked up): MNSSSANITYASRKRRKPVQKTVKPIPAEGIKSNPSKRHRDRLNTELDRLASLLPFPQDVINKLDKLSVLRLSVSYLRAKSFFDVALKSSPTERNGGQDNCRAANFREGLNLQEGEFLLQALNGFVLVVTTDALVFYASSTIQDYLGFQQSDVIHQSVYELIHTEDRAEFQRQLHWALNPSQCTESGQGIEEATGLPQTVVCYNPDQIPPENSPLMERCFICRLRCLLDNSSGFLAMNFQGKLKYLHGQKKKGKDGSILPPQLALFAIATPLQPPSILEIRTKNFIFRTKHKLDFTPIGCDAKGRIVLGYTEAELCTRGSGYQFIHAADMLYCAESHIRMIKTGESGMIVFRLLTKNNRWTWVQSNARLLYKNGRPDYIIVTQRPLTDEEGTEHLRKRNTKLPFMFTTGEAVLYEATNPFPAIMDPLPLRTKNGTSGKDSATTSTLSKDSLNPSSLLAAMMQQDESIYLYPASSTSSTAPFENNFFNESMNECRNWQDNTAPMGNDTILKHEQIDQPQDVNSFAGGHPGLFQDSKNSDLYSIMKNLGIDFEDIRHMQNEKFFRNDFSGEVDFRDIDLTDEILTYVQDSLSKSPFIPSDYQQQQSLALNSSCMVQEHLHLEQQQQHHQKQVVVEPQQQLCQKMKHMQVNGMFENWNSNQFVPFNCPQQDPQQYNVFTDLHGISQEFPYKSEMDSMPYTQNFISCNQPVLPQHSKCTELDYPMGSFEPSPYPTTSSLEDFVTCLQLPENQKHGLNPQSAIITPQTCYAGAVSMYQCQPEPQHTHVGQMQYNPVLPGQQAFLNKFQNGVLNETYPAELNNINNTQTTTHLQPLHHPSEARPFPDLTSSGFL
m5-HT2A agonist = agonists of mouse serotonin 5-HT2A receptor (HTR2A); CHO-K1 mHTR2A beta-arrestin complementation, luminescence; percent of 30 µM serotonin response; activation, % at 7.6 µM; 360,000 compounds, 0.66% hits; AID 624169;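 active means activation above a run cutoff, the mean activation of all tested compounds plus 3 SD, cut at about 14% in these data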;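 further: 0% = plate median of compound wells and 100% = 30 µM serotonin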
AI-2 QS modul = modulators of Vibrio harveyi AI-2 quorum sensing system | Vibrio harveyi JMH597 AI-2 luminescence/OD600 ratio, 9 h; hits give low values; strain lacks LuxN and CqsS sensors; 0 = neutral-control median | activity change, % at 7.5 µM | 300,000 compounds, 0.4% hits | AID 2094; in the data active means activity change below about -75%, passing the limit was not always enough;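 further: luminescence divided by OD600 gain over 9 h not by final OD600 alone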
TbMetRS inhib = blocks T. brucei methionyl-tRNA synthetase activity. purified T. brucei MetRS, ATP depletion, Kinase-Glo luminescence. inhibition, % at 11.9 µM. 360,000 compounds, 0.4% hits. AID 624268;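 active means inhibition above a per-plate cutoff of the control wells' mean inhibition plus 3 SD, cut at about 5.5% in these data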;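 further: 0% = DMSO wells median and 100% = median of wells with control inhibitor compound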
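Dosing: 11.9 µM compound single dose, 0.9% DMSO; Assay system: purified T. brucei MetRS enzyme; Measured by: Kinase-Glo luciferase luminescence reporting remaining unconsumed ATP; Schedule: 15 min plus 2 h at 25 °C.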
MsrA inh confirm = bovine MsrA inhibition, confirmed | purified bovine MsrA, absorbance read-out | shares compounds with MsrA inh | inhibition, % at 15.5 µM | AID 651822 | 2,300 compounds, 41% hits;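 further: coupled to thioredoxin reductase with NADPH and selenocystamine and DMSO as substrate; 0% = vehicle only and 100% = full effect of reference inhibitor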
Starred values were filed as active, the others as inactive; · = not tested or not shown. Unless noted, no stated cut-off is given here; in the data, active means inhibition above about 4.5%; inactive means the rest.

SMILES	MsrA inh	bovine MsrA act	AHR act	m5-HT2A agonist	AI-2 QS modul	TbMetRS inhib	MsrA inh confirm
S=C1NC2(CCS1)Oc1ccccc1C1CC(c3ccccc3)=NN12 (centres undefined)	·	·	·	·	11	·	·
O=C(c1cccc(S(=O)(=O)Nc2ccc(F)cc2)c1)N1CCC1	-1	-4	-1	8	·	0	·
C/C(=N\NC(N)=S)c1ccc(Cl)s1	5.7*	-4	-4	-4	21	1	4.8*
Cc1c(C(=O)N/N=C/c2cccnc2)sc(N)c1C#N	4.7*	-3	·	-9	6	0	3
COc1cccc(NC(=O)Cn2c(CCC(=O)O)ccc2-c2ccc(C)cc2)c1	3	-3	1	-1	5	0	·
COc1cc(OC)c(OC)cc1/C=C1\SC(N2CCCCC2)=NC1=O	0	-3	10	-4	31	-1	·
Fc1ccccc1C1CC(c2ccco2)=Nc2ccccc2S1 (centres undefined)	4.9*	3	23	8	13	-1	1
CC(C)CC1NC(=O)N(CC(=O)Nc2ccc(OCc3ccccc3)cc2)C1=O (centres undefined)	-1	-2	·	4	·	0	·
COc1ccc2[nH]c(C(=O)N/N=C/c3ccc(O)cc3O)cc2c1	6.3*	-4	·	4	45	4	4
COc1ccc(/C=C2\SC(N)=NC2=O)cc1	4.8*	-4	·	-4	8	1	5.0*
O=C(NCCc1ccccc1)c1ccc(=O)oc1	8.2*	-15	-6	3	7	-1	8.0*
CCOC(=O)/C(C#N)=C1/C=CN(C)C=N1	7.4*	-7	-1	4	22	0	5.7*
CCOc1ccc(NC(=O)N2CCN(S(C)(=O)=O)CC2)cc1	3	-9	1	4	14	-1	·
Cc1cc(C)cc(C(=O)/C=C2\NC(=O)CS2)c1	5.3*	-15	45	1	12	-2	5.3*
CCOC(=O)N1CCN(C(=O)c2ccc3nc4ccsc4c(=O)n3c2)CC1	5.1*	-3	16	1	21	-1	2
O=C1c2cccc(Cl)c2C(=O)c2c1cccc2N1CCCC1	9.4*	-4	17	3	6	-2	1
CNc1ncnc(Sc2nc(N)nc3nc[nH]c23)c1[N+](=O)[O-]	5.3*	-10	·	2	·	0	5.5*
COc1ccccc1NS(=O)(=O)c1cccc(C(=O)N/N=C/c2cn(-c3ccccc3)nc2-c2ccccc2)c1	6.1*	-6	-6	0	29	0	4
CCOC(=O)C1=C(C(=O)OCC)C2N(Cc3ccc(C(F)(F)F)cc3)c3ccccc3[C@@]23C[C@@H](C(=O)OC)N(S(=O)(=O)c2ccccc2C)C3=N1 (some centres undefined)	1	·	·	·	·	·	·
Cc1ccc(S(=O)(=O)N2CCN(C(=O)CCc3c[nH]c4ccccc34)CC2)c(C)c1	-1	-2	17	-2	·	0	·
Cc1ccc(C)c(S(=O)(=O)N/N=C/c2ccc(N(C)C)cc2)c1	5.4*	-1	4	-1	14	1	2
Cc1ccc(Nc2ccc3nonc3c2[N+](=O)[O-])cc1	1	-1	-1	7	15	0	·
N#CC1=C(N)Oc2cc3ccccc3cc2C1c1cccnc1 (centres undefined)	7.6*	-5	7	3	16	-2	2
O=C(Nc1ccc(-c2nc3ccccc3o2)c(O)c1)c1cc(-n2cnnc2)ccc1Cl	4.8*	3	-9	0	21	0	0
O=C(O)CCC(=O)Nc1ccc(/C=C/C(=O)C2CC2)cc1	7.3*	-6	-1	3	4	-1	3
SMILES	MsrA inh	bovine MsrA act	AHR act	m5-HT2A agonist	AI-2 QS modul	TbMetRS inhib	MsrA inh confirm
COc1ccc(-c2[nH]ncc2CN2CCCC2c2nonc2C)c(F)c1 (centres undefined)	8.4*	1	4	-5	5	0	4
CN(C)c1ccc(/C=N/NC(=O)c2ccn(C)n2)cc1	6.3*	-4	29	-5	·	-1	4
CSc1nsc(/C=C/Nc2ccc(C(=O)O)cc2)c1C#N	0	-4	10	2	23	-1	·
Cc1ccc(S(=O)(=O)N(C)c2cccc3c2S(=O)(=O)N([C@H](C)c2ccccc2)C[C@@H](COCc2ccccc2)O3)cc1	1	·	·	·	·	·	·
COc1ccc(N2CC(C(=O)Nc3cc(C)on3)CC2=O)cc1 (centres undefined)	0	-2	0	0	16	0	·
Oc1[nH]c2ccccc2c1C1=NCCCC1	4.9*	2	34	-2	23	0	4
COc1ccccc1-c1cnc(C(O)c2c(C)cc(C)cc2C)[nH]1 (centres undefined)	0	0	·	7	·	0	·
O=C(Nc1ccc2c(c1)OCO2)Nc1ccc(F)cc1F	0	-7	24	7	14	0	·
COc1ccccc1CNC(=O)CN(c1ccc(C)cc1)S(=O)(=O)c1c(C)n[nH]c1C	-2	-7	7	1	13	-1	·
COC(=O)c1ccccc1NC(=S)NC(=O)C1CC1	12*	-2	-2	8	35	0	11*
CCCC1=[N+](CC(=O)c2ccccc2)CCn2c(C)ccc21	5.2*	-2	49*	-7	12	0	4.6*
O=C(C=Cc1ccc2c(c1)OCO2)C=Cc1ccc2c(c1)OCO2	1	-4	·	0	·	1	·
COCCN1C(=O)COc2ccccc2C1C(=O)NCc1ccccc1 (centres undefined)	-1	-3	·	-3	·	0	·
CCOC(=O)C1=C(O)/C(=C/c2ccc(OCC(=O)O)c(OCC)c2)SC1=Nc1ccc(OC)cc1	4.7*	-2	-2	2	17	0	3
COC(=O)[C@]12C[C@H](CC(=O)N3CCN(C(=O)C4CC4)CC3)C(=O)N(CCC3=CCCCC3)C1=C[C@H](COCc1ccccc1)O[C@@H]2C	0	·	·	·	·	·	·
OCCOCCn1c(-c2ccccc2)nc(=S)c2c1CCCC2	5.9*	-7	4	4	12	-1	4
CC(=O)OC1COC(n2ccc3cc([N+](=O)[O-])ccc32)C(OC(C)=O)C1OC(C)=O (centres undefined)	6.0*	-4	3	-2	20	1	3
Cc1cccc(OCC(=O)NCCCNC(=O)c2ccc(C)nc2)c1	-1	-3	1	14	1	0	·
CCOC(=O)CN1N=C(/C=C/c2ccc(OCC)cc2)CCC1=O	7.2*	-6	3	5	-3	0	4
CC1CCCN(S(=O)(=O)CCNC(=O)c2ccccc2)C1 (centres undefined)	0	-4	-1	-2	10	0	·
Cc1ccc(S(C)(=O)=O)cc1C(=O)OCC(=O)N1CCCC1=O	0	-3	·	5	·	0	·
